CRFR2-BP antag – antagonists of CRF-BP/CRF-R2 complex, primary screen, cell-based, HEK293, calcium dye fluorescence, uHTS | CRF-induced calcium fluorescence | inhibition, % at 11.8 µM | 0.59% of 350,000 active | AID 588475, 2011;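 active = inhibition of the ligand-induced calcium signal above about 50% at the single tested concentration, limit read from the data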
TAAR1 antagonist – human TAAR1 antagonists, primary screen, Fluo-8 calcium fluorescence, CHO RD-HGA16 cells; inhibition, % at 3 µM; antagonist; AID 624466, 2012; Trace amine-associated receptor 1 (Homo sapiens), Q96RJ0; 1.5% of 360,000 active;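 active = inhibition above a per-plate cutoff, the mean inhibition of test compounds on that plate plus 3 SD, cut at about 49% in these data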;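 also: 0% = DMSO plus EC80 beta-PEA response and 100% = DMSO alone without agonist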
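System: RD-HGA16 CHO cells with stable hTAAR1 and Gα16 | Probe or stimulus: EC80 β-phenethylamine stimulus | Dosing: 3 µM, single point | Times: Dye loading 75 min at 37 °C, then 30 min room temperature | Measured by: Fluo-8 calcium-sensitive fluorescence | Read-out basis: % inhibition of agonist calcium response | Replicates: n of 1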
TAAR1 ag – human TAAR1 agonists, primary screen, Fluo-8 calcium fluorescence, CHO RD-HGA16 cells; Trace amine-associated receptor 1 (Homo sapiens), Q96RJ0; vehicle wells 0%, saturating PEA agonist 100%; activation, % at 3 µM; 0.99% of 360,000 active; AID 624467, 2012;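 active = activation above the mean activation of all test compounds in the run plus 3 SD, cut at about 38% in these data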
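System: CHO-derived RD-HGA16 cells with stable Gα16 and human TAAR1. Times: 17-24 h plating, Fluo-8 75 min 37 °C, 30 min RT. Measured by: calcium-sensitive Fluo-8 signal, excitation 470-495, emission 515-575 nm. Read-out basis: % activation relative to PEA EC100 response. Control set: DMSO and PEA EC100. Repeats: no replicates (n 1).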
ANO1 activ – TMEM16A chloride channel activators or potentiators, primary screen, cell-based, HTS; Anoctamin-1 (Mus musculus), Q8BHY3; B-score at 10 µM; AID 623877, 2012; HEK293 TMEM16A/YFP-H148Q/I152L, iodide quench fluorescence; stronger effect = lower value; 0.3% of 340,000 active;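 active = fluorescence-ratio B-score plate-corrected deviation score at least 3 library SD below zero, with starting fluorescence score within 5 deviations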;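 also: channel opened by trigger with iodide after compound preincubation; score built on the fluorescence ratio of max minus min over baseline; more negative score means more quench and so TMEM16A activation or potentiation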
Target sequence (Q8BHY3 whole entry, looked up): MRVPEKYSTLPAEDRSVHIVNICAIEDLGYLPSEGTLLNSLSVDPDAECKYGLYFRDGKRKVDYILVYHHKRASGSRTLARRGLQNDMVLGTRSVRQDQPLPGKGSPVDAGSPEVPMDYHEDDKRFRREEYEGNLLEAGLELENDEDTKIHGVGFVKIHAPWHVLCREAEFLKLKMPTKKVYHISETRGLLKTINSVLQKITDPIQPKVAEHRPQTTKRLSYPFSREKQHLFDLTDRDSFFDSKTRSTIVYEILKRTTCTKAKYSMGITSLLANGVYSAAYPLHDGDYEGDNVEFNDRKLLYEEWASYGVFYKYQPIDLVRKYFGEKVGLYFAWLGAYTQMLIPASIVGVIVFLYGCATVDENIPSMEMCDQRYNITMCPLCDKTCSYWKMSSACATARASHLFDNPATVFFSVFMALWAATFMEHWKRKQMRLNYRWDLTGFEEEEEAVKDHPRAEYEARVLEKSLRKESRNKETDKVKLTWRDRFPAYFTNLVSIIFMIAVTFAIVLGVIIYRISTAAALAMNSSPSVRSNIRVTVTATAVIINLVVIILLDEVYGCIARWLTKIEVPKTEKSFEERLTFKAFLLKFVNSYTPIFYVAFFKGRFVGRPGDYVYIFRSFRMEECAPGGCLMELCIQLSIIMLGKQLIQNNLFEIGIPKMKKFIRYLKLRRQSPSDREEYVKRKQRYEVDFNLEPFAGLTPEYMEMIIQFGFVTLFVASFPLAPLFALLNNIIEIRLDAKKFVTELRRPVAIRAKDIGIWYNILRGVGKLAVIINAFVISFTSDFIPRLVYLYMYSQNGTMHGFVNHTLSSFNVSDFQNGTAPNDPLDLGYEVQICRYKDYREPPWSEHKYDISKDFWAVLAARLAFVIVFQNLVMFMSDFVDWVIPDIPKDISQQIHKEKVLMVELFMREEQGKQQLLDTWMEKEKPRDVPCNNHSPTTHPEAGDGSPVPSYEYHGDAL
CRFR2-BP ag – agonists of CRF-BP/CRF-R2 complex, primary screen, cell-based, HEK293, calcium dye fluorescence, uHTS | calcium dye fluorescence (FLIPR); percent of saturating CRF peptide response | 0.46% of 350,000 active | CRF-binding protein / CRF receptor 2 complex (human) | activation, % at 13.2 µM;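 active = activation of at least 50%, plus an integration ratio under a set limit after plate pattern correction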;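 also: plate controls were neutral control wells without compound for no effect and CRF at EC100 for full effect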
ANO1 block – TMEM16A chloride channel inhibitors, primary screen, cell-based, HTS; normalized B-score (activity score, 25-100; higher = stronger inhibition) at 10 µM; HEK293 TMEM16A/YFP iodide influx fluorescence, ionomycin; 1.2% of 310,000 active; Anoctamin-1 (Mus musculus), Q8BHY3;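 active = ratio plate-corrected score three or more library SD toward inhibition, starting fluorescence score within five deviations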;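 also: score derived from kinetic fluorescence span divided by baseline fluorescence per well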
TMEM16A reconf – TMEM16A chloride channel inhibitors, confirmation, cell-based, re-confirmation; inhibition, % at 10 µM; HEK293 TMEM16A/YFP-H148Q, iodide quench fluorescence; ionomycin added to raise cell calcium; shares compounds with ANO1 block; AID 652189, 2013; 39% of 2,300 active;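 active = mean duplicate percent inhibition, scaled so buffer wells are 0 and the reference blocker 100, over three buffer SD above buffer mean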
HEK293 Ca mobil – calcium mobilization in TMEM16A/YFP HEK293 cells, confirmation, counter-screen for TMEM16A inhibitor project; shares compounds with ANO1 block; Fluo4 calcium mobilization; calcium response (% of ionomycin), % at 10 µM; 2% of 2,300 active; AID 652231, 2013;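 active = duplicate-averaged calcium signal over 20% of the ionomycin maximum, relative to buffer baseline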;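 also: each well's signal is peak minus trough fluorescence divided by its pre-addition baseline; 0% = buffer wells and 100% = ionomycin wells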
YFP-HEK293 quench – iodide YFP quench changes in parental YFP-HEK293, counter-screen for TMEM16A inhibitor project, cell-based; AID 652233, 2013; ionomycin; 2,300 tested, under 10 active; YFP ratio F(max-min)/F0 at 10 µM; shares compounds with ANO1 block;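 active = yellow fluorescent protein signal ratio exceeding the buffer control mean by over 5 SD of those controls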;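 also: ratio is mean of duplicate wells from kinetic YFP trace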
ClC-1 rat inh – ClC-1 chloride channel inhibition, selectivity assay for TMEM16A inhibitor project, cell-based, voltage-dependent ClC-1 | shares compounds with ANO1 block | ratio percent, % at 10 µM | CHO ClC-1-YFP, iodide influx fluorescence quench; iodide control reads 0, buffer control 100 | 2,300 tested, under 10 active;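 active = duplicate-mean ratio percent above the mean of iodide-only control wells, which defines zero, plus 5 of their SD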;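 also: higher percent means stronger block of ClC-1 iodide influx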
Numbers without * were called inactive; i = inactive; . = not tested or not shown. Most compounds without a hit are left out; they make up all but 3.9% or so of the library.

SMILES	CRFR2-BP antag	TAAR1 antagonist	TAAR1 ag	ANO1 activ	CRFR2-BP ag	ANO1 block	TMEM16A reconf	HEK293 Ca mobil	YFP-HEK293 quench	ClC-1 rat inh
CCSC(=S)c1c(C)[nH]n(-c2ccccc2)c1=O	28.4	-15.5	8.3	i	11.8	100*	29.0%*	i	-0.747	-8.0
N#CC1=C2SCC(O)(c3ccccc3)N2C(=O)CC1c1ccccc1 (stereo not given)	-6.4	25.3	10.8	i	0.1	100*	16.5%*	i	-0.955	-16.0
Cc1ccc(C)c(NC(=O)c2ccccc2O)c1	25.0	-0.2	5.6	i	62.5*	25*	36.0%*	i	-1.1	-2.0
O=C(C(=O)N1CCN(C(=O)OCc2ccccc2)CC1)c1cccs1	.	-18.5	2.9	.	.	.	.	.	.	.
O=C(COc1coc(CN2CCc3ccccc32)cc1=O)Nc1ccccc1	0.0	3.3	0.7	i	2.5	i	.	.	.	.
O=C(CN1CCN(c2nc(-c3ccc(Cl)cc3)cs2)CC1)NCc1ccco1	-7.3	3.0	-1.3	.	-1.0	25*	i	20.0%*	-0.949	3.5
COc1cc(NS(=O)(=O)c2ccc(NC(=O)c3cccnc3)cc2)ncn1	3.2	-9.8	2.7	i	0.1	i	.	.	.	.
Cc1csc(SCC(=O)c2cc(C)n(Cc3cccs3)c2C)n1	43.1	35.4	6.0	i	0.1	100*	16.5%*	i	-1.26	-14.0
CCOC(=O)c1ccc(NC(=O)CCc2nc(-c3ccccc3Cl)no2)cc1	-1.4	27.2	4.5	i	-0.5	100*	38.5%*	i	-1.08	-27.5
CCOC(=O)c1sc2nccc(N(C)C)c2c1N=CNOCc1c(F)cccc1Cl	11.9	2.5	11.7	i	3.0	100*	i	i	-0.946	-4.0
CCCCCCSc1cc(C)nc2ncnn12	28.3	-24.0	-0.5	i	-0.8	i	.	.	.	.
COc1cccc(NS(=O)(=O)c2ccc(NC(C)=O)cc2)c1	-3.5	11.8	3.6	i	-5.1	i	.	.	.	.
O=C1CCN(CCCN2CCC(=O)NC2=S)C(=S)N1	3.1	-19.0	1.3	.	-2.4	.	.	.	.	.
O=C(COc1ccc2c(c1)oc(=O)c1ccccc12)NCCCN1CCOCC1	-4.5	-1.3	1.6	i	2.7	i	.	.	.	.
CC(=O)Oc1ccc(Oc2ccc(-c3noc(C)n3)cc2)cc1	15.8	7.4	7.2	i	-0.1	i	.	.	.	.
Cc1cc(C(=O)CSc2n[nH]c(-c3ccccc3F)n2)c(C)n1Cc1cccs1	29.6	36.5	6.4	i	-0.1	100*	i	i	-1.06	-4.5
O=C(NC1CCCC1)c1cc(-c2ccc(Cl)c(Cl)c2)on1	2.4	-2.0	1.3	i	-0.5	i	.	.	.	.
C[C@H](CO)N1C[C@H](C)[C@@H](CN(C)C(=O)Nc2ccccc2)Oc2c(NC(=O)Nc3ccc4c(c3)OCO4)cccc2C1=O	5.7	37.0	7.8	i	0.1	.	.	.	.	.
O=C1OCCC1Sc1nnc(-c2ccccc2)o1 (stereo not given)	12.7	-11.6	7.2	.	1.3	i	.	.	.	.
Cc1nc(C)n(C(C)CNC(=O)c2cccc(Br)c2)n1 (stereo not given)	-1.3	-10.6	4.5	i	-1.2	i	.	.	.	.
NC(c1csc(Nc2ccccn2)n1)c1ccccc1Cl (stereo not given)	.	-0.8	11.4	.	.	.	.	.	.	.
CC1CCCCC1NC(=O)CCNS(=O)(=O)c1cc(Br)cnc1N (stereo not given)	-23.6	-5.6	10.2	i	1.1	i	.	.	.	.
COc1cc(C(=O)Nc2ccc(NC(C)=O)cc2)ccc1OCc1ccccc1	-1.3	9.5	1.9	i	8.2	i	.	.	.	.
CCn1c(CCNC(=O)c2cccs2)nnc1SCC(=O)Nc1ccc(Cl)cc1	2.1	3.0	13.7	i	-0.1	25*	i	i	-0.974	-4.5
CC(C)n1nnnc1-c1cccc(Cl)c1	3.1	6.0	4.9	i	-1.3	i	i	i	-1.16	-7.5
SMILES	CRFR2-BP antag	TAAR1 antagonist	TAAR1 ag	ANO1 activ	CRFR2-BP ag	ANO1 block	TMEM16A reconf	HEK293 Ca mobil	YFP-HEK293 quench	ClC-1 rat inh
Cc1occc1C(=O)N1CCN(C(=O)C2CCCO2)CC1 (stereo not given)	4.6	16.5	0.5	i	-0.2	i	.	.	.	.
O=C(CCCC(=O)Nc1cccnc1)Nc1cccnc1	6.4	14.6	-2.9	i	-1.5	i	.	.	.	.
Cc1cc(C)cc(-n2ncc3c2CCCC3NC(=O)CCN2CCCC2=O)c1 (stereo not given)	-7.1	-12.5	1.1	i	-0.5	i	.	.	.	.
CCOc1ccc(N(Cc2nnc3n2CCCCC3)C(=O)Nc2cccc(C)c2)cc1	-15.1	-21.1	3.3	i	-0.4	i	i	i	-0.957	-1.5
O=C(CCl)NCc1c(Cl)cccc1-n1cccc1	-2.8	-9.0	6.3	i	-0.3	25*	i	i	-0.871	0.5
O=C(Nc1cccc(Cl)c1)c1ccc(F)c(S(=O)(=O)NCc2cccs2)c1	-37.2	9.8	18.1	i	-1.2	i	.	.	.	.
C=CCOc1ccc(C2C(C(=O)c3ccco3)=C(O)C(=O)N2CCCN(CC)CC)cc1 (stereo not given)	-5.8	-10.5	8.9	i	2.6	25*	i	i	-0.973	-20.0
Cc1cc(C)c(C)c(S(=O)(=O)NCc2ccncc2)c1C	-8.9	11.4	0.4	i	0.7	25*	26.0%*	i	-1.03	-14.0

Compound activity: PubChem BioAssay, several laboratories
